Data published in ChEMBL document CHEMBL4346709, “Design and Optimization Leading to an Orally Active TTK Protein Kinase Inhibitor with Robust Single Agent Efficacy” (J Med Chem, 2019).
Calls of active or inactive are those of the source. The rule behind the calls is not given here.

Columns and labels:
[1] = target: Leucine-rich repeat serine/threonine-protein kinase 2 (Homo sapiens, UniProt Q5S007); assay: Inhibition of recombinant human GST-tagged LRRK2 catalytic domain (970 to 2527 residues) expressed in baculovirus expression system using LRRKtide as substrate measured after 1 hr by Alexa fluor-647 ADP tracer-based ADAPTA assay
Leucine-rich repeat serine/threonine-protein kinase 2, sequence (Q5S007 whole entry, the tested form may be a part): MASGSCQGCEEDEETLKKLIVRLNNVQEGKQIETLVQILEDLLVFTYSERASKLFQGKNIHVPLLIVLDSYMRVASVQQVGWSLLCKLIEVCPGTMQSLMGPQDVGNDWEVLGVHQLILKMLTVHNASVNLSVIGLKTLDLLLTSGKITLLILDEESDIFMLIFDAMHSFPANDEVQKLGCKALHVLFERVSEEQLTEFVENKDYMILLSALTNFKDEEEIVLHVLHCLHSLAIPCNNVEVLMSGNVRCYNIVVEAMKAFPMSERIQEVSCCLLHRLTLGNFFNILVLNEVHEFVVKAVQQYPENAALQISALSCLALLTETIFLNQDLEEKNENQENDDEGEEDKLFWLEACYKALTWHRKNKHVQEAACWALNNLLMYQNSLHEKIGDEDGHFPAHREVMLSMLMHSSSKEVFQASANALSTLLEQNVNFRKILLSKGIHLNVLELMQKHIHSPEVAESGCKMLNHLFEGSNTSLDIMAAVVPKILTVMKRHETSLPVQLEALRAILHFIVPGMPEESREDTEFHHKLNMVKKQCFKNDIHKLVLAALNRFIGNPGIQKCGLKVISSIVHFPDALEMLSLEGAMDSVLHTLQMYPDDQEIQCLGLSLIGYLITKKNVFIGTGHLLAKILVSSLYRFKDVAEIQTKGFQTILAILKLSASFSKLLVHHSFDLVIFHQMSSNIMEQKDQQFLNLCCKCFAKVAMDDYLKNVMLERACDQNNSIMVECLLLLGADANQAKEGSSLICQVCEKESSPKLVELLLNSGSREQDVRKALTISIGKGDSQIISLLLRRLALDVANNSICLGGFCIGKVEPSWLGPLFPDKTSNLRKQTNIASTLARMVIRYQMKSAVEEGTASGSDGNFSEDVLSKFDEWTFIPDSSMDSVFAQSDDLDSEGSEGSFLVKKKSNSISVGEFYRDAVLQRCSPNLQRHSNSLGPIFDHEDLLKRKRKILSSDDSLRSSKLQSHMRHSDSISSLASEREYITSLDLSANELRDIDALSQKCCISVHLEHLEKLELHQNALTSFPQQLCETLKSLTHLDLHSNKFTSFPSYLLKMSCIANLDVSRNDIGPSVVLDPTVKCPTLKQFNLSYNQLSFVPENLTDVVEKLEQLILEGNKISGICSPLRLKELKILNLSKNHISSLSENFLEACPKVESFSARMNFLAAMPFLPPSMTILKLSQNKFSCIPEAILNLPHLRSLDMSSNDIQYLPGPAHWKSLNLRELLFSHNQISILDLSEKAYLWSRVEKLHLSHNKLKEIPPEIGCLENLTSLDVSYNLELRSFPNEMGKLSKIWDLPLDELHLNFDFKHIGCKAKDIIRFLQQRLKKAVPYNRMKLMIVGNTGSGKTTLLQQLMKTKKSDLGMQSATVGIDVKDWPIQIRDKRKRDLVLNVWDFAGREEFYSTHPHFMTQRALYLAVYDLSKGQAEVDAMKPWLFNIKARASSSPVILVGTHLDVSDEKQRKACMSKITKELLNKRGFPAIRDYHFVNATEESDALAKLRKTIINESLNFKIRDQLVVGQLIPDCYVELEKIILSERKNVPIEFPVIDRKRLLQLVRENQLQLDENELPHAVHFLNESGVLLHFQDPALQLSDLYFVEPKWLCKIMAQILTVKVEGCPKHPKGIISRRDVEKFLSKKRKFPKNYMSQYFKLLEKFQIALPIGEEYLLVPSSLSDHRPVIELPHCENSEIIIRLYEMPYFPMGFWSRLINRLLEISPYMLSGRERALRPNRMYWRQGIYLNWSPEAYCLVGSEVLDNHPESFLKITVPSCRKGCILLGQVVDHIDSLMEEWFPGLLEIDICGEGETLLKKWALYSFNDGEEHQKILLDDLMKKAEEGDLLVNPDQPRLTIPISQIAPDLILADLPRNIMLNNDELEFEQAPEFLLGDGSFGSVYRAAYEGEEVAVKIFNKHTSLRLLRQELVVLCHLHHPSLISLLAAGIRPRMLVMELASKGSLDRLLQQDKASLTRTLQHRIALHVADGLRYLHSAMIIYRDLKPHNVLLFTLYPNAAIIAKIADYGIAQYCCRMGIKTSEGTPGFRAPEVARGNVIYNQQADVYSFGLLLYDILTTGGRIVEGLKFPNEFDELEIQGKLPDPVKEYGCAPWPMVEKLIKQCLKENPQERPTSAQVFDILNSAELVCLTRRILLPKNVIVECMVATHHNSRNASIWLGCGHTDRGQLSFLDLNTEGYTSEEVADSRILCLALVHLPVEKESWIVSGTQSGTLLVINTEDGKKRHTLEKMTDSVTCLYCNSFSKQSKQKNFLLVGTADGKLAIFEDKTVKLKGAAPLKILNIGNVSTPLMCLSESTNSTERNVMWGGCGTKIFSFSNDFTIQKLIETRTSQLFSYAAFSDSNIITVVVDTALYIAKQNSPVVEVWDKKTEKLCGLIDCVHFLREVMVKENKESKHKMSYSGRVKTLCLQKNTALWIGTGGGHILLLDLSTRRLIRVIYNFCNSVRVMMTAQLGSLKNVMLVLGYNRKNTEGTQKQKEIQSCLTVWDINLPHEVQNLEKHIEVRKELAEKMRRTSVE

Mus musculus = assay: Inhibition of mitosis in human CAL51 cells xenografted in CB17 SCID mouse assessed reduction in pHH3 ser10 level at 30 mg/kg, po administered as single dose measured up to 48 hrs by MSD electrochemiluminescent immunoassay; format: functional, organism-based
In short: (§1)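 CB17 SCID mice bearing CAL-51 tumours of 300-500 mm3 given compound orally. At preset time points the mice were euthanised and the tumours dissected and snap-frozen in liquid nitrogen. pHH3 Ser10 or cleaved caspase measured by MSD electrochemiluminescent immunoassay kit. Data are mean ± SEM.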

Homo sapiens = organism: Homo sapiens; assay: Selectivity ratio of IC50 for recombinant human full length His-tagged JNK2 expressed in baculovirus expression system to IC50 for inhibition of Kinase Tracer 236 binding to recombinant human full-length GST-tagged TTk expressed in baculovirus expression system
CAL-51 [2] = assay: Antitumor activity against human CAL51 cells xenografted in CB17 SCID mouse assessed as tumor growth inhibition at 60 mg/kg, po administered every seven days for 16 days and measured twice per week up to 31 days by caliper method relative to control; format: functional; settings: CAL-51, po, read-out: TGI
In short: (§2)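 Female CB17 SCID mice, 6-8 weeks old, inoculated subcutaneously with 2×10^6 CAL-51 cells. Oral dosing once weekly (QW) at 30-120 mg/kg, or 30 mg/kg BID QW, for 16 days, against vehicle control. Tumour long and short axes measured twice weekly by digital caliper; volume = width² × length/2. Values are TGI; data are mean ± SEM.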

CAL-51 [3] = assay: Antiproliferative activity against human CAL51 cells assessed as reduction in cell viability after 3 days by CellTiter-Glo reagent-based luminescent assay; format: functional; settings: CAL-51, 72 h
[4] = Cmax in CB17 SCID mouse at 30 mg/kg, po; format: ADME, organism-based; set-up: dose 30 mg/kg, route oral; settings: in vivo
In short: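 Oral PK in SCID mice at 30 mg/kg. Compound is formulated either in CMCT (0.5% CMC/0.25% tween-80) or in 5% TPGS, 10% captisol, 50 mM citrate buffer, depending on compound. Cmax and AUC are measured.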

[5] = target: T1, Dual specificity protein kinase TTK (Homo sapiens, UniProt P33981); assay: Inhibition of Kinase Tracer 236 binding to recombinant human full-length GST-tagged TTk expressed in baculovirus expression system measured after 1 hr by LanthaScreen Eu--kinase binding assay
T1 sequence (P33981 whole entry): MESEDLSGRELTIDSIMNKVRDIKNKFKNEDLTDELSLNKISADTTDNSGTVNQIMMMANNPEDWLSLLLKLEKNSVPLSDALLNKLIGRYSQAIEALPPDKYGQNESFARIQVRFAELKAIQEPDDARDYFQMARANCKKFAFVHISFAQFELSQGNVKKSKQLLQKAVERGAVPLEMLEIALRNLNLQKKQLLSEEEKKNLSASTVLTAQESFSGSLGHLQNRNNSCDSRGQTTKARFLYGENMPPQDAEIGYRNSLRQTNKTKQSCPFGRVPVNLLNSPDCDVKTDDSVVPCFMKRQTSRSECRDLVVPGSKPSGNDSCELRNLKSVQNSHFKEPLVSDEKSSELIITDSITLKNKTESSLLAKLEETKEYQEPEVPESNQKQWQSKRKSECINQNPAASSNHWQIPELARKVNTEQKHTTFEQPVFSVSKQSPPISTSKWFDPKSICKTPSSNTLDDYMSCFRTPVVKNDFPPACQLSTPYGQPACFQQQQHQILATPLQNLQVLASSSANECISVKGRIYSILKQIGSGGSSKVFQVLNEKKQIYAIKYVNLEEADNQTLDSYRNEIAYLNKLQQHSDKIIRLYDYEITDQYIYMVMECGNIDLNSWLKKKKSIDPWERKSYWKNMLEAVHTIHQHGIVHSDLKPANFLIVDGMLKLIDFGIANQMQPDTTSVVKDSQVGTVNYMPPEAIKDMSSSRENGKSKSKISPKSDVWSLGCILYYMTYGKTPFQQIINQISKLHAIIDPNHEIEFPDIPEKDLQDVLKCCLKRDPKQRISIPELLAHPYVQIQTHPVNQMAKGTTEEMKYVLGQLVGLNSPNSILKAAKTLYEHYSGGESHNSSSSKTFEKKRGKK

[6] = Oral bioavailability in CB17 SCID mouse at 30 mg/kg; format: ADME, organism-based; settings: in vivo
CAL-51 [7] = assay: Antitumor activity against human CAL51 cells xenografted in CB17 SCID mouse assessed as tumor growth inhibition at 30 mg/kg, po […] for 16 days and measured twice per week up to 31 days by caliper method relative to control; format: functional; settings: CAL-51, po, read-out: TGI; in short: as §2
[8] = target: T2, Dual specificity tyrosine-phosphorylation-regulated kinase 3 (Homo sapiens) (UniProt O43781); assay: Inhibition of recombinant human full length GST-tagged DYRK3 expressed in baculovirus expression system at 3 uM by Z'-LYTE assay relative to control
T2 sequence (whole entry): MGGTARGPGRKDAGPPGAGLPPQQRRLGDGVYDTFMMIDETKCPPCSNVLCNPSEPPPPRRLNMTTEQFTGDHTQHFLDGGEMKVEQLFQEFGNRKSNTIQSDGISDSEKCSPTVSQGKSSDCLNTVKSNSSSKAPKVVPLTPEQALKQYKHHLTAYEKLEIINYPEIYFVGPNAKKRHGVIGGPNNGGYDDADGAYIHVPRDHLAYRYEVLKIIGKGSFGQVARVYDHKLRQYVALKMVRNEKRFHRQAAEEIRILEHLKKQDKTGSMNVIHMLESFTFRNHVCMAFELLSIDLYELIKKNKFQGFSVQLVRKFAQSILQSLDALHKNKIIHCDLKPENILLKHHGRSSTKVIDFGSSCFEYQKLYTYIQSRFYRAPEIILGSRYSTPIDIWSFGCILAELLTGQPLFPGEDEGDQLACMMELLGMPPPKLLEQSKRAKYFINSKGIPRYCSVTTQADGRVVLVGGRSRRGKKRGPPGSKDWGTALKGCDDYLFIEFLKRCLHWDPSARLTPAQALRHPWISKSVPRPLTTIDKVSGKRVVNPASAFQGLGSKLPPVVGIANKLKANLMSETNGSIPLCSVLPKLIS
In short: (§3)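 Kinase selectivity panel: single-point assessment at 3 µM, n=1.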

[9] = Metabolic stability in human liver S9 fraction assessed as parent compound remaining after 60 mins; format: ADME, subcellular; settings: read-out: Stability
LRRK2 = LRRK2 (Homo sapiens, UniProt Q5S007); assay: Inhibition of recombinant human GST-tagged LRRK2 catalytic domain (970 to 2527 residues) expressed in baculovirus expression system at 3 uM using LRRKtide as substrate measured after 1 hr by Alexa fluor-647 ADP tracer-based ADAPTA assay relative to control; settings: probe LRRKtide; in short: as §3
LRRK2, sequence (Q5S007 whole entry, the tested form may be a part): as the sequence (Q5S007 whole entry, the tested form may be a part) above

CAL-51 [10] = assay: Induction of apoptosis in human CAL51 cells xenografted in CB17 SCID mouse assessed as activation of cleaved caspase-3 at 30 mg/kg, po measured after 1 to 48 hrs by MSD electrochemiluminescent immunoassay relative to control; format: functional; in short: as §1

In the case of C[C@@H](Oc1cc(C(=O)N(C)C)ccc1Nc1nc(O[C@H]2CC[C@@](C)(O)CC2)c2c(Cl)c[nH]c2n1)C(F)(F)F, the IC50 [1] is reported as 0.001 nM, the inhibition (Mus musculus) is reported as “Active” and the Ratio IC50 (Homo sapiens) is reported as < 100. The inhibition in vivo at 60 mg/kg (CAL-51 [2]) was 65%, the IC50 (CAL-51 [3]) was 10 nM and the Cmax [4] was 5.2 µM. For the same compound, the IC50 [5] was 0.7 nM, the bioavailability [6] was 60% and the inhibition in vivo at 30 mg/kg (CAL-51 [7]) was 84%. For the same compound, the inhibition [8] was > 80%, the remaining at 1 h [9] was 65% and the inhibition at 1 h, 3 µM (LRRK2) was > 80%. For the same compound, the Activity (CAL-51 [10]) was 250%.
